Data from ChEMBL document CHEMBL2169769, “Synthesis and biological characterization of protease-activated prodrugs of doxazolidine” (J Med Chem, 2012).

What was measured:
MCF7 [1] = test: Cytotoxicity against human MCF7 cells incubated for 24 hrs measured after 5 days in presence of 0.2 U papain; format: functional, cell-based
Method in brief: (§1)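 Cells seeded 1000/well, adhered overnight, then serum-free medium with or without plasmin, trypsin, cathepsin B or papain (0.2 U/well), aprotinin (5 µM) or protease inhibitor cocktail (1X). Prodrug 2000–1 nM final, 24 h; then complete medium up to 5 days or control 80% confluence. Formalin fixed, crystal violet, A582; % of control fit to variable-slope sigmoid for IC50.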

MIA PaCa-2 [2] = test: Cytotoxicity against human MIAPaCa2 cells incubated for 24 hrs measured after 5 days in presence of 5 uM aprotinin; format: functional, cell-based; method in brief: as §1
[3] = Cytotoxicity against human L3.5 cells incubated for 24 hrs measured after 5 day; format: functional, cell-based; method in brief: as §1
[4] = Cytotoxicity against human L3.6PL cells incubated for 24 hrs measured after 5 days in presence of 0.2 U human plasmin; format: functional, cell-based; method in brief: as §1
MCF7 [5] = test: Cytotoxicity against human MCF7 cells incubated for 24 hrs measured after 5 days in presence of 0.2 U trypsin; format: functional, cell-based; method in brief: as §1
SHP77 = test: Cytotoxicity against human doxorubicin-resistant SHP77 cells incubated for 24 hrs measured after 5 days; format: functional, cell-based; method in brief: as §1
[6] = Prodrug conversion assessed as release dozax at 50 uM at pH 7.4 in PBS buffer in absence of human plasmin after 24 hrs by RP-HPLC; format: ADME; details: pH 7.4, 24 h
Method in brief: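 Enzyme-free control: 50 µM prodrug in PBS at 37 °C over 24 h, RP-HPLC monitoring dox at 480 nm.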

MCF7 [7] = test: Cytotoxicity against human MCF7 cells incubated for 24 hrs measured after 5 days in presence of 5 uM aprotinin; format: functional, cell-based; method in brief: as §1
[8] = target: Plasminogen (Homo sapiens) (UniProt P00747); test: Activity of human plasmin assessed as enzyme catalytic efficiency for compound hydrolysis at 50 uM at pH 7.4 in PBS buffer by RP-HPLC
Method in brief: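 Michaelis-Menten kinetics, substrate 10–400 µM at 37 °C. Plasmin: 0.2 U, PBS pH 7.4, 4 min. Cathepsin B: 0.08 U, PBS-NAC pH 6.5, 20 min. Quenched with equal volume ethanol, −20 °C ≥2 h, centrifuged, supernatant RP-HPLC at 480 nm. Rates (µM/min) fit by non-linear least squares; triplicates.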

HEK-293T = test: Cytotoxicity against human HEK293T cells incubated for 24 hrs measured after 5 day; format: cell-based; method in brief: as §1
Plasma = test: Stability in human plasma assessed as doxorubicin production at 50 uM incubated over 24 hrs by RP-HPLC; format: ADME, cell-free
Method in brief: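 Prodrug diluted to 50 µM final in undiluted plasma from healthy human donors, 37 °C for 24 h. Aliquots at 0.25, 1, 3, 8, 12 and 24 h were quenched with equal-volume ethanol and held at −20 °C overnight; protein was spun out. Supernatant run on RP-HPLC; percent prodrug and dox taken from relative 480 nm absorbance, counting all 480 nm species; triplicate.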

Homo sapiens = species: Homo sapiens; test: Selectivity ratio of catalytic efficiency of human plasmin to catalytic efficiency of human cathepsin B
Method in brief: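 Michaelis–Menten kinetics with human enzymes and substrate at 10–400 µM, 37 °C. Plasmin: 0.2 U in PBS pH 7.4 for 4 min. Cathepsin B: 0.08 U in PBS with 10 mM N-acetylcysteine, pH 6.5, for 20 min. Quenched with ethanol, held at −20 °C ≥2 h, centrifuged. Dox release read by RP-HPLC at 480 nm. Rates (µM/min) fit by non-linear least squares; triplicate.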

MIA PaCa-2 [9] = test: Cytotoxicity against human MIAPaCa2 cells incubated for 24 hrs measured after 5 days in presence of 0.2 U trypsin; format: functional, cell-based; method in brief: as §1
[10] = target: Plasminogen (Homo sapiens) (UniProt P00747); test: Activity of human plasmin assessed as compound hydrolysis measuring enzyme specific activity at 50 uM at pH 7.4 in PBS buffer by RP-HPLC
Method in brief: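 Specific activity from hydrolysis time courses at 37 °C with 50 µM substrate. Plasmin in PBS pH 7.4; cathepsin B diluted two-fold in PBS-NAC, reacted in PBS-NAC (10 mM N-acetylcysteine) pH 6.5. Ethanol-quenched aliquots, protein precipitated at −20 °C, RP-HPLC at 480 nm tracking dox release. Linear least-squares slope used; 1 U = 1 µM substrate hydrolysed per min.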

[11] = Cytotoxicity against doxorubicin-resistant human NCI-ADR-RES.cells incubated for 24 hrs measured after 5 days in presence of 0.2 U human plasmin; format: functional, cell-based; method in brief: as §1
Papain (Carica papaya) = target: T1, Papain (Carica papaya) (UniProt P00784); test: Activity of papaya papain assessed as compound hydrolysis measuring enzyme specific activity at 50 uM at pH 6.5 in PBS buffer containing 10 mM N-acetylcysteine by RP-HPLC
T1 sequence (whole entry): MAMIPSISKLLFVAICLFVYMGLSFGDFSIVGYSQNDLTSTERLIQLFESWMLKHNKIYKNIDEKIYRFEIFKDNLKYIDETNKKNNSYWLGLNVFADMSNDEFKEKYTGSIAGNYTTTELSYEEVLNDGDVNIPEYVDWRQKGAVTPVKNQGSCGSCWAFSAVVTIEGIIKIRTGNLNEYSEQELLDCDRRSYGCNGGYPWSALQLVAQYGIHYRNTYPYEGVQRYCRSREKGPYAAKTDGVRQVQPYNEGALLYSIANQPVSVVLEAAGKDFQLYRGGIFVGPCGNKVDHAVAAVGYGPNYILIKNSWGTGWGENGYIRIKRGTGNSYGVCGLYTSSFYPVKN
Method in brief: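 50 µM prodrug incubated at 37 °C with enzyme: trypsin in PBS; papain diluted two-fold in PBS-NAC (PBS + 10 mM N-acetylcysteine), reacted in PBS-NAC pH 6.5. Aliquots quenched in equal volume ethanol, −20 °C ≥2 h, centrifuged; supernatant RP-HPLC at 480 nm for substrate loss and dox gain. Slope of linear fit gives activity; 1 U = 1 µM prodrug hydrolysed per min.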

MIA PaCa-2 [12] = test: Cytotoxicity against human MIAPaCa2 cells incubated for 24 hrs measured after 5 days in presence of complete protease inhibitor cocktail; format: functional, cell-based; method in brief: as §1
MIA PaCa-2 [13] = test: Cytotoxicity against human MIAPaCa2 cells incubated for 24 hrs measured after 5 days; format: functional, cell-based; method in brief: as §1

Sequence of Plasminogen (Homo sapiens) (P00747 97-580 limits assumed): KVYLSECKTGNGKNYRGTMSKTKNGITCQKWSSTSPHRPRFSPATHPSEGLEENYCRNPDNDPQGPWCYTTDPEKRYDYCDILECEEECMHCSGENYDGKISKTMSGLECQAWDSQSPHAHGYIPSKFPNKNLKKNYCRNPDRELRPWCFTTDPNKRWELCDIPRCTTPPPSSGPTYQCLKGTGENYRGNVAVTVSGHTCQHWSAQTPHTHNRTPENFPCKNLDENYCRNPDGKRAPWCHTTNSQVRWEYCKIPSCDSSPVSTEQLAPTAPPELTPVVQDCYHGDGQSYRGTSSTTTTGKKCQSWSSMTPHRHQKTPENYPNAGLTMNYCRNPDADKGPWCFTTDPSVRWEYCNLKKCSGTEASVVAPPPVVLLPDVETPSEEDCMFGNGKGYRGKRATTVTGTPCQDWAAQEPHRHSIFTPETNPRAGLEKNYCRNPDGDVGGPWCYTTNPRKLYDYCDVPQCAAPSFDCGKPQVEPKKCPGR
Sequence of Plasminogen (Homo sapiens) (P00747 581-810 limits assumed): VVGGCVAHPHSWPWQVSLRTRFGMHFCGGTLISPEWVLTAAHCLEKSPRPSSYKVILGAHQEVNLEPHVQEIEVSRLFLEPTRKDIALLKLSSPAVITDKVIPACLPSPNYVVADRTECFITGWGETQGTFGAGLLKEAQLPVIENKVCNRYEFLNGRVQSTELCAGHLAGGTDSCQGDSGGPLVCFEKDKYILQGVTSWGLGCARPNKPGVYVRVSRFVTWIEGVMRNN

Work on COc1cccc2c1C(=O)c1c(O)c3c(c(O)c1C2=O)C[C@@](O)(C(=O)CO)C[C@@H]3O[C@H]1C[C@H]2[C@H](OCN2C(=O)OCc2ccc(NC(=O)[C@H](CCCCN)NC(=O)[C@H](Cc3ccccc3)NC(=O)[C@@H](C)NC(=O)CNC(C)=O)cc2)[C@H](C)O1.O=P(O)(O)O yielded an IC50 (MCF7 [1]) of 60.3 nM, an IC50 (MIA PaCa-2 [2]) of 282 nM and an IC50 [3] of 224 nM. The IC50 [4] was 3.16 nM, the IC50 (MCF7 [5]) was 31.6 nM and the IC50 (SHP77) was 1580 nM. For the same compound, the Stability [6] was “Stable”, the IC50 (MCF7 [7]) was 295 nM and the Activity [8] was 1.43 ×10⁴ /M/s. For the same compound, the IC50 (HEK-293T) was 200 nM, the Stability (Plasma) was “Stable” and the Ratio (Homo sapiens) was greater than 3. The IC50 (MIA PaCa-2 [9]) was 26.3 nM, the Activity [10] was 1940 U/mg and the IC50 [11] was 11.7 nM. It also gave an Activity (Papain (Carica papaya)) of 890 U/mg, an IC50 (MIA PaCa-2 [12]) of 398 nM and an IC50 (MIA PaCa-2 [13]) of 251 nM.
